Activity calls are given as the source filed them. The rule behind the calls is not given here.
What was measured:
[1] = Dissociation constant, pKa of the compound; assay type: physicochemical
In short: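 UV titration across pH. Molar extinction coefficient read at the two wavelengths where ε changes most between acidic and basic solution, then plotted against pH. pKa taken as the pH midway between the horizontal sections of the curve.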

[2] = Inhibition of telomerase by TRAP assay; parameters: species or system Homo sapiens
In short: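 Cell-free modified TRAP using A2780 ovarian carcinoma extract, 0.04 μg protein. TS primer extended in TRAP buffer pH 8.3 with 68 mM KCl, 1.5 mM MgCl2, 50 μM dNTPs and [32P]dCTP, agent up to 50 μM final, 20 min at 25 °C. Then 31 PCR cycles; products read by denaturing gel phosphorimaging or filter scintillation counting.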

Homo sapiens [3] = organism: Homo sapiens; assay: Induction of G-quadruplex in G-rich human telomere 21 DNA assessed as circular dichroism spectral change at 50 uM
In short: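 Telo21 at 5 μM strand in 10 mM Tris-HCl pH 7.4, no metal ions, compound at 50 μM. Annealed at 90 °C, cooled slowly, held at 4 °C for several hours. CD recorded 320–200 nm, 16 scans at 100 nm/min, 1 nm bandwidth, buffer baseline subtracted.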

Homo sapiens [4] = organism: Homo sapiens; assay: Destruction of parallel G-quadruplexes in mixed G-quadruplex human telomere 21 DNA in presence of 0.1 M potassium
Homo sapiens [5] = organism: Homo sapiens; assay: Induction of G-quadruplex in G-rich human telomere 21 DNA in presence of 100 mM K+ ions by EMSA
In short: (§1)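 Native-gel shift of 20 μM telo21 in 10 mM Tris-HCl pH 7.4, with or without 100 mM KCl, heated 95 °C for 10 min then cooled. Compound titrated in at increasing concentrations and incubated 4–8 h at room temperature. Run on native 15% PAGE in TBE for 2 h, silver-stained; G-quadruplex and single-strand bands scored.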

Homo sapiens [6] = organism: Homo sapiens; assay: Induction of G-quadruplex in G-rich human telomere 21 DNA by EMSA; in short: as §1

Compound	pKa [1]	IC50 [2]	Activity (Homo sapiens [3])	Activity (Homo sapiens [4])	Activity (Homo sapiens [5])	Activity (Homo sapiens [6])
c1ccc2nc3c(cc2c1)[nH]c1ccccc13 [QUINDOLINE]	4.2	> 138 µM				
OCCNc1c2ccccc2nc2c1oc1ccccc12	8.2	12.3 µM	Active			
OCCCNc1c2ccccc2nc2c1[nH]c1ccccc12	8.3	1.55 µM	Active			
CN(C)CCCNc1c2ccccc2nc2c1oc1ccccc12	8.3	3.29 µM	Active			
CN(C)CCCNc1c2ccccc2nc2c1[nH]c1ccccc12	8.4	0.44 µM	Active			
c1ccc2c(NCCN3CCOCC3)c3[nH]c4ccccc4c3nc2c1	8.4	0.55 µM	Active	Active	Active	Active
c1ccc2c(NCCN3CCOCC3)c3oc4ccccc4c3nc2c1	8.2	4.38 µM	Active			

The remaining compounds from weak to strong by IC50 [2], led by results:

pKa [1]	IC50 [2]	Activity (Homo sapiens [3])	Activity (Homo sapiens [4])	Activity (Homo sapiens [5])	Activity (Homo sapiens [6])	Compound
8.2	8.12 µM	Active				OCCCNc1c2ccccc2nc2c1oc1ccccc12
8.2	7.11 µM	Active				CN(C)CCNc1c2ccccc2nc2c1oc1ccccc12
8.3	2.35 µM	Active				OCCNc1c2ccccc2nc2c1[nH]c1ccccc12
8.3	1.12 µM	Active				CN(C)CCNc1c2ccccc2nc2c1[nH]c1ccccc12

Source: ChEMBL document CHEMBL1139482, “Synthesis and evaluation of quindoline derivatives as G-quadruplex inducing and stabilizing ligands and potential inhibitors of telomerase” (J Med Chem, 2005)
